Each block holds one compound with its values, some of them ahead of it. Active and inactive are the calls of the source. The rule behind the calls is not given here.
What was measured:
[1] = biological target: T1, Multidrug resistance-associated protein 1 (Homo sapiens, UniProt P33527); experiment: Inhibition of MRP1 in human 2008/MRP1 cells assessed as potentiation of doxorubicin-induced cytotoxicity by measuring cell survival at 2 uM after 5 days by MTS assay relative to control; format: cell-based; conditions: 120 h
T1 sequence (P33527 whole entry): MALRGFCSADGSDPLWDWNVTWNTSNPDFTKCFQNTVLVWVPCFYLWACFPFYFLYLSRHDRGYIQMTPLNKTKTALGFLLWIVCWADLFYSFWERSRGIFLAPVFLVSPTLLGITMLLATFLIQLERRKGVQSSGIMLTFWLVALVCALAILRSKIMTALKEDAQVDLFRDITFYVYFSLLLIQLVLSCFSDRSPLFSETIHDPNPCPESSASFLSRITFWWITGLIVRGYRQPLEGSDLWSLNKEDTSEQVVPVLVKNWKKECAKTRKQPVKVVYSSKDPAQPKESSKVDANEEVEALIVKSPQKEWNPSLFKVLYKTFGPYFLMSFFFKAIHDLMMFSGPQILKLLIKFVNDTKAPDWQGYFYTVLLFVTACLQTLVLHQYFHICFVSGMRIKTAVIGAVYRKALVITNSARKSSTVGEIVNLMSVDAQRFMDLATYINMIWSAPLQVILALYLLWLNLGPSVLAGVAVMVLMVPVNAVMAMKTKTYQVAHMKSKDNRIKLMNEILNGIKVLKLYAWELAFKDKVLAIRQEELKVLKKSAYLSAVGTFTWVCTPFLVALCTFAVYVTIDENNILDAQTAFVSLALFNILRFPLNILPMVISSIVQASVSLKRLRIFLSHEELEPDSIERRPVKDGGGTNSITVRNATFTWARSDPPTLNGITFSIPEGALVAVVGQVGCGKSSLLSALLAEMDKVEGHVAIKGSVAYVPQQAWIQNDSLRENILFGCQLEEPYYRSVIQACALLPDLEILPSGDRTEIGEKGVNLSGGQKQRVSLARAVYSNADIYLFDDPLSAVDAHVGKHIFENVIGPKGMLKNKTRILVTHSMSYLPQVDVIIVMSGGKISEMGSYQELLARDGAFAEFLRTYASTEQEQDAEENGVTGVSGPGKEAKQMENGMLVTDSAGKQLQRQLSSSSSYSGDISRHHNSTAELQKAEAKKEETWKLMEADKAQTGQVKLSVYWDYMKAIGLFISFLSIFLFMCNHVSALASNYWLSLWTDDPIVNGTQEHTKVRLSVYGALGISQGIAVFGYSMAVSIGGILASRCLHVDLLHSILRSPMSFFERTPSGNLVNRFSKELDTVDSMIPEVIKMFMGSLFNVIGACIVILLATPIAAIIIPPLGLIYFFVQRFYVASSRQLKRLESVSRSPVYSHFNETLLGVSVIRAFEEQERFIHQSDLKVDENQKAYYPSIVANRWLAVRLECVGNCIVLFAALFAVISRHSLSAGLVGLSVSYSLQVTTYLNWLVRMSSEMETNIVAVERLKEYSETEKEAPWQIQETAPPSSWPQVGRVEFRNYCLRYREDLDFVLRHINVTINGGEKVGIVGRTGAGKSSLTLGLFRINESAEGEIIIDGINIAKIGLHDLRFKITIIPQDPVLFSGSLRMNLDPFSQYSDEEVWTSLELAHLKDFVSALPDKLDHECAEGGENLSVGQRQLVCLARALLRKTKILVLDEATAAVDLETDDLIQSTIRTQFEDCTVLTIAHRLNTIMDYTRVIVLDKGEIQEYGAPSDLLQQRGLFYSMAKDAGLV
Procedure, shortened: (§1)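 2008/MRP1 cells (retroviral human MRP1 transfectant; RPMI 1640, 10% FBS) at 4,000 per well, with 100 nM doxorubicin plus crude, unpurified click products in DMSO: 2 µM in the primary screen, 1 µM in the secondary. Incubated 5 days at 37 °C. MTS/PMS added for 2 h at 37 °C, absorbance read at 490 nm. % survival is relative to wells without DOX or product. Run in triplicate, at least three experiments.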

[2] = biological target: T1, Multidrug resistance-associated protein 1; experiment: Inhibition of MRP1 in human 2008/MRP1 cells assessed as potentiation of doxorubicin-induced cytotoxicity by measuring cell survival at 1 uM after 5 days by MTS assay relative to control; format: cell-based; conditions: 120 h; procedure, shortened: as §1
[3] = Cytotoxicity against human 2008/MRP1 cells assessed as cell survival at 2 uM after 5 days by MTS assay relative to control; format: cell-based; conditions: read-out: Survival
L929 = experiment: Cytotoxicity against mouse L929 cells assessed as reduction in cell survival after 5 days by MTS assay; format: cell-based; conditions: L929, 120 h
[4] = biological target: T1, Multidrug resistance-associated protein 1; experiment: Inhibition of MRP1 in human 2008/MRP1 cells assessed as effect on doxorubicin efflux at 2 uM up to 105 mins by flow cytometric analysis; format: cell-based
Procedure, shortened: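 Efflux: cells preloaded with 20 µM DOX in supplemented RPMI1640 for 1 h at 37°C, washed, then kept with or without 2 µM modulator. […] Mean ± SEM; paired t test at each time point.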

MRP1 = experiment: in vitro; conditions: mouse, L929 cells (IC50) versus 2008/MRP1 cells (EC50)
Homo sapiens [5] = species on record: Homo sapiens; experiment: Effect on MRP1 expression in human 2008/MRP1 cells up to 5 uM after 3 days by FITC staining based flow cytometry; format: functional, cell-based
Homo sapiens [6] = species on record: Homo sapiens; experiment: Effect on doxorubicin influx in human 2008/P cells at 2 uM incubated up to 60 mins by flow cytometric analysis; format: functional, cell-based
Homo sapiens [7] = species on record: Homo sapiens; experiment: Effect on doxorubicin influx in human 2008/MRP1 cells at 2 uM incubated up to 60 mins by flow cytometric analysis; format: functional, cell-based
Homo sapiens [8] = species on record: Homo sapiens; experiment: Inhibition of P-gp in human LCC6MDR cells assessed as potentiation of paclitaxel-induced cytotoxicity by measuring fold reduction in paclitaxel IC50 at 1 uM after 5 days by MTS assay relative to paclitaxel alone; format: cell-based
[9] = Plasma concentration in Balb/c mouse at 10 mg/kg, iv measured up to 360 mins by LC-MS/MS analysis; format: ADME, organism-based; conditions: in vivo, 6 h, BLD = below limit of detection
Procedure, shortened: (§2)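 Female Balb/c mice given 10 mg/kg i.v. (25G needle) of the HCl salt, 1.5 mg/mL in NMP:Cremorphol:Tween 80:H₂O (5:5:4.5:85.5). Cardiac-puncture blood under ether at 15–360 min, 3 mice per time point; plasma spun 16,000 g, stored −20°C. Methanol precipitation with [¹³C6]paclitaxel internal standard; LC-MS/MS, BEH C18, water/methanol with 0.1% formic acid gradient. Mean ± SEM.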

[10] = Solubility in NMP/Cremorphol/Tween80/H2O (5:5:4.5:85.5) formulation; format: physicochemical
Mus musculus = experiment: Time duration at which plasma concentration stays above in vitro EC50 for MRP1 in Balb/c mouse at 10 mg/kg, iv measured up to 360 mins by LC-MS/MS analysis; format: ADME, organism-based; conditions: in vivo, 6 h; procedure, shortened: as §2

Compound: O=c1cc(-c2ccc(OCCCc3cn(CCOCCOc4ccc5c(=O)cc(-c6ccccc6)oc5c4)nn3)cc2)oc2cc(F)ccc12 [listing 1 of 2 here]
Survival [1]: 41% | Survival [2]: 49% | viability at 120 h, 2 µM [3]: 93% | IC50 (L929): > 100 µM | INH [4]: Active | selectivity ratio (MRP1): > 1890

Compound: O=c1cc(-c2ccc(OCCCc3cn(CCOCCOc4ccc5c(=O)cc(-c6ccccc6)oc5c4)nn3)cc2)oc2cc(F)ccc12 [listing 2 of 2 here]
Activity (Homo sapiens [5]): inactive | Activity (Homo sapiens [6]): inactive | Activity (Homo sapiens [7]): inactive | Ratio IC50 (Homo sapiens [8]): 40.7

Cp [9]: Bld | solubility [10]: Insoluble
Compound: Cc1ccc2oc(-c3ccc(OCCOCCOCCOCCOCCOc4ccc(-c5cc(=O)c6cc(C)ccc6o5)cc4)cc3)cc(=O)c2c1
IC50 (L929): > 100 µM

Compound: Cl.O=c1cc(-c2ccc(OCCCc3cn(CCOCCOc4ccc5c(=O)cc(-c6ccccc6)oc5c4)nn3)cc2)oc2cc(F)ccc12
Time (Mus musculus): 90 min

From ChEMBL document CHEMBL4257575, “Discovery of Novel Flavonoid Dimers To Reverse Multidrug Resistance Protein 1 (MRP1, ABCC1) Mediated Drug Resistance in Cancers Using a High Throughput Platform with "Click Chemistry"” (J Med Chem, 2018)
